# Data from ChEMBL document CHEMBL3286304, “Cytotoxicity and DNA binding property of the dimers of triphenylethylene-coumarin hybrid with one amino side chain” (Bioorg Med Chem Lett, 2014).
# Activity calls are given as the source filed them. The calls are words filed in the database; no cut-off is given here.
# Tests used:
# MCF7 = assay: Antiproliferative activity against human MCF7 cells after 48 hrs by MTT assay; format: functional, cell-based; settings: MCF7, 48 h
# K562 = assay: Antiproliferative activity against human K562 cells after 48 hrs by MTT assay; format: functional, cell-based; settings: K562, 48 h
# A549 = assay: Antiproliferative activity against human A549 cells after 48 hrs by MTT assay; format: functional, cell-based; settings: A549, 48 h
# HeLa = assay: Antiproliferative activity against human HeLa cells after 48 hrs by MTT assay; format: functional, cell-based
# Calf thymus DNA [1] = assay: Binding affinity to calf thymus DNA assessed as DNA intercalation at 20 uM at pH 7.4 after 10 mins by circular dichroism analysis; format: nucleic-acid assay; settings: Bos taurus
# In short: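 CD spectra of Ct-DNA (5.0 × 10^-5 M) alone and with dimer at 2.0 × 10^-5 M in 10 mM phosphate buffer pH 7.4, 50 mM NaCl, 2% DMSO, 25 °C.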
# Calf thymus DNA [2] = assay: Binding affinity to calf thymus DNA assessed as change in melting temperature at 5 uM after 10 mins by thermal denaturation assay; format: nucleic-acid assay; settings: Bos taurus
# In short: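 Melting curves of Ct-DNA (5.0 × 10^-5 M) with or without dimer at 5.0 × 10^-6 M in 1 mM phosphate buffer pH 7.4, 5 mM NaCl, 2% DMSO; heated over roughly 55–85 °C; ΔTm taken relative to DNA alone.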
# Calf thymus DNA [3] = assay: Binding affinity to calf thymus DNA assessed as hypsochromic shift at 50 uM at 25 degC at pH 7.4 after 10 mins by UV-vis spectrophotometry; format: nucleic-acid assay; settings: Bos taurus
# In short: (§1)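 Ct-DNA titrated (0–180 µM for some dimers, 0–160 µM for others) into dimer at 5.0 × 10^-5 M in 10 mM phosphate buffer pH 7.4, 50 mM NaCl, 2% DMSO, 25 °C; UV–vis absorption followed at λmax; binding constant K by double inverse method.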
# Calf thymus DNA [4] = assay: Binding affinity to calf thymus DNA assessed as hyperchromicity at 50 uM at 25 degC at pH 7.4 after 10 mins by UV-vis spectrophotometry; format: nucleic-acid assay; settings: Bos taurus; in short: as §1
# Calf thymus DNA [5] = assay: Binding affinity to calf thymus DNA at 25 degC at pH 7.4 after 10 mins by UV-vis spectrophotometry; format: nucleic-acid assay; settings: Bos taurus; in short: as §1
# Calf thymus DNA [6] = assay: Binding affinity to calf thymus DNA at 25 degC at pH 7.4 after 10 mins by Stern-Volmer plot analysis; format: nucleic-acid assay; settings: Bos taurus
# In short: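 Dimer (5.0 × 10^-5 M) titrated with Ct-DNA 0–180 µM in 10 mM phosphate pH 7.4, 50 mM NaCl, 2% DMSO, 25 °C; fluorescence emission near 465 nm, excitation 330–345 nm by compound, slits 5.0 nm; F/F0 versus DNA concentration, Stern–Volmer fitting gives binding constant.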
# [7] = Cytotoxicity against mouse skull osteoblasts at 10 uM after 48 hrs by MTT assay; format: cell-based; settings: osteoblast
# [8] = Cytotoxicity against mouse skull osteoblasts at 40 uM after 48 hrs by MTT assay; format: cell-based; settings: osteoblast
# [9] = Cytotoxicity against mouse skull osteoblasts at 100 uM after 48 hrs by MTT assay; format: cell-based; settings: osteoblast
# [10] = Cytotoxicity against mouse skull osteoblasts at 20 uM after 48 hrs by MTT assay; format: cell-based; settings: osteoblast
# [11] = Cytotoxicity against mouse skull osteoblasts at 1 uM after 48 hrs by MTT assay; format: cell-based; settings: osteoblast
SMILES,IC50 (MCF7) [µM],IC50 (K562) [µM],IC50 (A549) [µM],IC50 (HeLa) [µM],Activity (Calf thymus DNA [1]),ΔTm (Calf thymus DNA [2]) [°C],Activity (Calf thymus DNA [3]) [nm],Activity (Calf thymus DNA [4]) [%],Kb (Calf thymus DNA [5]),Kb (Calf thymus DNA [6]),Activity [7] [%],Activity [8] [%],Activity [9] [%],Activity [10] [%],Activity [11] [%]
O=C(CCCCC(=O)Nc1ccc(-c2c(-c3ccc(OCCN4CCCC4)cc3)c3ccccc3oc2=O)cc1)Nc1ccc(-c2c(-c3ccc(OCCN4CCCC4)cc3)c3ccccc3oc2=O)cc1,37.6,28,22.3,36.4,,,,,,,,,,,
O=C(Nc1ccc(-c2c(-c3ccc(OCCN4CCCC4)cc3)c3ccccc3oc2=O)cc1)c1cccc(C(=O)Nc2ccc(-c3c(-c4ccc(OCCN5CCCC5)cc4)c4ccccc4oc3=O)cc2)c1,29.5,15.2,15.2,31,,,,,,,,,,,
O=C(Nc1ccc(-c2c(-c3ccc(OCCN4CCCCC4)cc3)c3ccccc3oc2=O)cc1)c1cccc(C(=O)Nc2ccc(-c3c(-c4ccc(OCCN5CCCCC5)cc4)c4ccccc4oc3=O)cc2)c1,> 50,> 50,> 50,> 50,Active,2,0.5,32,4.8 ×10⁴ /M,1.3 ×10⁴ /M,,,,,
Nc1ccc(-c2c(-c3ccc(OCCN4CCCCC4)cc3)c3ccccc3oc2=O)cc1,43.8,> 50,> 50,> 50,,,,,,,,,,,
O=C(CC(=O)Nc1ccc(-c2c(-c3ccc(OCCN4CCCC4)cc3)c3ccccc3oc2=O)cc1)Nc1ccc(-c2c(-c3ccc(OCCN4CCCC4)cc3)c3ccccc3oc2=O)cc1,3.52,3.23,7.73,6.49,,,,,,,-1.3,14.5,27.4,0.8,-10.4
O=C(CCCCCCCCC(=O)Nc1ccc(-c2c(-c3ccc(OCCN4CCCCC4)cc3)c3ccccc3oc2=O)cc1)Nc1ccc(-c2c(-c3ccc(OCCN4CCCCC4)cc3)c3ccccc3oc2=O)cc1,> 50,> 50,> 50,> 50,Active,2.5,1.5,35,5.3 ×10⁴ /M,2.1 ×10⁴ /M,,,,,
O=C(CCCCCCCCC(=O)Nc1ccc(-c2c(-c3ccc(OCCN4CCCC4)cc3)c3ccccc3oc2=O)cc1)Nc1ccc(-c2c(-c3ccc(OCCN4CCCC4)cc3)c3ccccc3oc2=O)cc1,35.9,18.9,16.9,42.5,,,,,,,,,,,
O=C(CCCCC(=O)Nc1ccc(-c2c(-c3ccc(OCCN4CCCCC4)cc3)c3ccccc3oc2=O)cc1)Nc1ccc(-c2c(-c3ccc(OCCN4CCCCC4)cc3)c3ccccc3oc2=O)cc1,35.4,23.8,27,34.4,Active,5.1,1.5,40,1.5 ×10⁵ /M,3.8 ×10⁵ /M,,,,,
Nc1ccc(-c2c(-c3ccc(OCCN4CCCC4)cc3)c3ccccc3oc2=O)cc1,45.7,> 50,> 50,> 50,,,,,,,,,,,
O=C(CC(=O)Nc1ccc(-c2c(-c3ccc(OCCN4CCCCC4)cc3)c3ccccc3oc2=O)cc1)Nc1ccc(-c2c(-c3ccc(OCCN4CCCCC4)cc3)c3ccccc3oc2=O)cc1,8.57,0.98,8.44,7.82,Active,6,2,47,4.5 ×10⁵ /M,6.9 ×10⁵ /M,0.3,20.1,36.2,0.6,-8.4
